Source: ChEMBL document CHEMBL1255468 (Antimicrob Agents Chemother, 2010)
Activity calls are given as the source filed them. The calls are words filed in the database; no cut-off is given here.

How the values were obtained:
Trypanosoma cruzi [1] = assay: Antitrypanosomal activity against Trypanosoma cruzi amastigotes infected in mouse peritoneal macrophages assessed as inhibition of infection after 3 day; format: functional, organism-based; conditions: 72 h
Outline: (§1)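 Swiss mouse peritoneal macrophages (3 × 10^5/well) were plated for 24 h, then infected with Y-strain trypomastigotes (10:1) in DMEM with 10% FCS for 3 h. Free parasites were washed off, and compounds were added at 2.5–30 µM final for 1–4 days. Cells were fixed in Bouin's solution and stained with Giemsa. Percent infection and endocytic index (parasites/100 cells) were counted, and IC50 was derived. Three independent experiments.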

Mus musculus [2] = assay: Toxicity in mouse assessed as GOT level in blood at 400 mg/kg, po after 4 days; format: organism-based; design: dose 400 mg/kg, route oral; conditions: in vivo, 96 h
Outline: (§2)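 Uninfected male Swiss mice, 8–10 per group, received by gavage either a single 400 mg/kg dose or 10 doses of 100 mg/kg (vehicle water with 10% Tween-80). GOT, GPT and urea were measured directly in blood with the Reflotron system, and body weight was recorded. Single-dose toxicity was analyzed 4 days after treatment.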

Mus musculus [3] = assay: Toxicity in mouse assessed as GPT level in blood at 100 mg/kg, po after 4 days; format: organism-based; design: dose 100 mg/kg, route oral; conditions: in vivo, 96 h; outline: as §2
Trypanosoma cruzi [4] = assay: Antitrypanosomal activity against Trypanosoma cruzi amastigotes infected in mouse embryo heart muscle cells assessed as endocytic index; format: functional, organism-based
Outline: (§3)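 Mouse embryo heart muscle cells (10^5/well) were plated on gelatin-coated coverslips and infected after 24 h with trypomastigotes at 10:1 parasite/host cell. After another 24 h, cultures were washed and exposed to compounds at 10–40 µM final. At intervals, cells were fixed in Bouin's solution and stained with Giemsa. Percent infection and endocytic index (parasites/100 cells) were counted, and IC50 was derived.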

Trypanosoma cruzi [5] = assay: Antitrypanosomal activity against Trypanosoma cruzi trypomastigotes assessed as alteration in autophagosome-like structure formation at […] after 24 hrs by Transmission electron microscopy; format: functional, organism-based
Mus musculus [6] = assay: Toxicity in mouse assessed as body weight at 400 mg/kg, po after 4 days; format: organism-based; design: dose 400 mg/kg, route oral; conditions: in vivo, 96 h; outline: as §2
Trypanosoma cruzi [7] = assay: Antitrypanosomal activity against Trypanosoma cruzi infected in mouse assessed as decrease in mortality rate at 100 mg/kg, po after 6 days post infection; format: functional, organism-based; design: dose 100 mg/kg
Outline: (§4)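 Male Swiss mice, 8–10 per group, infected i.p. with 10^4 bloodstream trypomastigotes. From dpi 6, mice received 10 consecutive daily gavage doses of 100 mg/kg in water with 10% Tween-80. Parasitemia was read daily on dpi 6–21 by the Pizzi-Brener method. Mortality was noted daily, and %CM at 40 dpi and M50 were calculated.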

Trypanosoma cruzi [8] = assay: Antitrypanosomal activity against Trypanosoma cruzi amastigotes infected in mouse peritoneal macrophages assessed as inhibition of infection after 1 day; format: functional, organism-based; conditions: 24 h; outline: as §1
Trypanosoma cruzi [9] = assay: Antitrypanosomal activity against Trypanosoma cruzi amastigotes infected in mouse peritoneal macrophages assessed as inhibition of infection after 2 day; format: functional, organism-based; conditions: 48 h; outline: as §1
Trypanosoma cruzi [10] = assay: Antitrypanosomal activity against Trypanosoma cruzi Y infected in mouse assessed as decrease in mouse mortality at 200 mg/kg, po after 16 days post infection; format: functional; design: scale not given: the % may be the effect or the level left
Outline: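 Male albino Swiss mice (6 to 8 weeks, 18 to 20 g), 8 to 10 per group, infected i.p. with 10^4 Y-strain bloodstream trypomastigotes. […] Parasitemia checked daily by Pizzi-Brener method; mortality noted daily to 40 dpi, cumulative mortality and M50 calculated.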

Trypanosoma cruzi [11] = assay: Antitrypanosomal activity against Trypanosoma cruzi trypomastigotes assessed as parasite body rounding at […] after 24 hrs by scanning electron microscopy; format: functional, organism-based
Mus musculus [12] = assay: Toxicity in mouse assessed as urea level in blood at 100 mg/kg, po after 4 days; format: organism-based; design: dose 100 mg/kg, route oral; conditions: in vivo, 96 h; outline: as §2
Trypanosoma cruzi [13] = assay: Antitrypanosomal activity against Trypanosoma cruzi infected in mouse assessed as reduction in inflammatory foci in cardiac muscle at 100 mg/kg, po after 6 days post infection; format: functional, organism-based; design: dose 100 mg/kg; conditions: Muscle tissue
Outline: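 Infected mice were dosed by gavage at 100 mg/kg daily for 10 days from dpi 6. Two mice per group were euthanized at 14 dpi. Paraffin heart sections were stained with hematoxylin-eosin. Under a 40× objective, parasite nests and inflammatory foci (≥10 mononuclear cells) were counted per mm2 over 30 fields.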

[14] = Cytotoxicity against Swiss mouse peritoneal macrophages after 48 hrs by MTT assay; format: cell-based, Peritoneal macrophage cell; conditions: read-out: LC50
Outline: (§5)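 Uninfected host cells were exposed to compounds at 37°C for 2 days, with compound stocks in DMSO. Cells were Swiss mouse peritoneal macrophages or primary mouse embryo heart muscle cells (18-day embryos, trypsin/collagenase dissociated, gelatin-coated coverslips, DMEM with horse and fetal calf sera, chicken embryo extract). Viability was read by MTT at 490 nm to give LC50.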

Mus musculus [15] = assay: Toxicity in mouse assessed as GOT level in blood at 100 mg/kg, po after 4 days; format: organism-based; design: dose 100 mg/kg, route oral; conditions: in vivo, 96 h; outline: as §2
Mus musculus [16] = assay: Toxicity in mouse assessed as GPT level in blood at 400 mg/kg, po after 4 days; format: organism-based; design: dose 400 mg/kg, route oral; conditions: in vivo, 96 h; outline: as §2
Trypanosoma cruzi [17] = assay: Antitrypanosomal activity against Trypanosoma cruzi amastigotes infected in mouse peritoneal macrophages assessed as endocytic index after 2 day; format: functional, organism-based; conditions: 48 h; outline: as §1
Trypanosoma cruzi [18] = assay: Antitrypanosomal activity against Trypanosoma cruzi amastigotes infected in mouse peritoneal macrophages assessed as endocytic index after 4 day; format: functional, organism-based; conditions: 96 h; outline: as §1
Trypanosoma cruzi [19] = assay: Antitrypanosomal activity against Trypanosoma cruzi Y infected in mouse assessed as decrease in mouse mortality at 200 mg/kg, po upto 40 days post infection; format: functional, organism-based; design: dose 200 mg/kg
Outline: (§6)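 Male Swiss mice (6–8 weeks, 18–20 g), 8–10 per group, infected i.p. with 10^4 bloodstream trypomastigotes (Y strain). On dpi 5, a single 200 mg/kg oral gavage dose was given in water with 10% Tween-80. Parasitemia was counted daily from dpi 6 to 21 by the Pizzi-Brener method. Body weight was recorded weekly. Mortality was recorded daily, and cumulative mortality at 40 dpi and M50 were calculated.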

Trypanosoma cruzi [20] = assay: Antitrypanosomal activity against Trypanosoma cruzi infected in mouse assessed as decrease in parasitemia in blood at 100 mg/kg, po after 6 days post infection; format: functional; outline: as §4
Mus musculus [21] = assay: Toxicity in mouse assessed as urea level in blood at 400 mg/kg, po after 4 days; format: organism-based; design: dose 400 mg/kg, route oral; conditions: in vivo, 96 h; outline: as §2
Trypanosoma cruzi [22] = assay: Antitrypanosomal activity against Trypanosoma cruzi amastigotes infected in mouse peritoneal macrophages assessed as inhibition of infection after 4 day; format: functional, organism-based; conditions: 96 h; outline: as §1
Trypanosoma cruzi [23] = assay: Antitrypanosomal activity against Trypanosoma cruzi amastigotes infected in mouse embryo heart muscle cells assessed as inhibition of infection after 24 hrs; format: functional, organism-based; outline: as §3
[24] = Cytotoxicity against swiss mouse HMC after 48 hrs by MTT assay; conditions: read-out: LC50; outline: as §5
[25] = Selectivity index, ratio of LC50 for mouse peritoneal macrophages to IC50 for inhibition of Trypanosoma cruzi amastigotes
Outline: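 SI = LC50/IC50 in peritoneal macrophages. LC50 came from the 2-day MTT assay on uninfected macrophages. Cells were Bouin-fixed and Giemsa-stained, and endocytic index (parasites/100 cells) was counted. Three independent experiments.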

Trypanosoma cruzi [26] = assay: Antitrypanosomal activity against Trypanosoma cruzi amastigotes infected in mouse peritoneal macrophages assessed as endocytic index after 3 day; format: functional, organism-based; conditions: 72 h; outline: as §1
Trypanosoma cruzi [27] = assay: Antitrypanosomal activity against Trypanosoma cruzi amastigotes infected in mouse peritoneal macrophages assessed as endocytic index after 1 day; format: functional, organism-based; conditions: 24 h; outline: as §1
Trypanosoma cruzi [28] = assay: Antitrypanosomal activity against Trypanosoma cruzi trypomastigotes assessed as alteration in flagellar structure with membrane expansion at […] after 24 hrs by Transmission electron microscopy; format: functional, organism-based
Trypanosoma cruzi [29] = assay: Antitrypanosomal activity against Trypanosoma cruzi amastigotes infected in mouse embryo heart muscle cells assessed as inhibition of infection; format: functional, organism-based; conditions: TDE = time-dependent effect; outline: as §3
Trypanosoma cruzi [30] = assay: Antitrypanosomal activity against Trypanosoma cruzi trypomastigotes assessed as alteration in nuclear envelop dilation at […] after 24 hrs by Transmission electron microscopy; format: functional, organism-based
Trypanosoma cruzi [31] = assay: Antitrypanosomal activity against Trypanosoma cruzi Y infected in mouse assessed as decrease in parasitemia in blood at 200 mg/kg, po upto 40 days post infection; format: functional; outline: as §6
[32] = Selectivity index, ratio of LC50 for mouse HMC to IC50 for inhibition of Trypanosoma cruzi amastigotes
Trypanosoma cruzi [33] = assay: Antitrypanosomal activity against Trypanosoma cruzi trypomastigotes assessed as alteration in autophagosome-like structure formation at 17 uM after 24 hrs by Transmission electron microscopy; format: functional, organism-based
Outline: (§7)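 Y-strain bloodstream trypomastigotes (5 × 10^6/ml) were treated for 24 h, washed in PBS, and fixed in 2.5% glutaraldehyde in 0.1 M cacodylate (pH 7.2). They were postfixed with OsO4/ferricyanide/CaCl2, dehydrated in acetone, and embedded in epoxy. Ultrathin sections were stained with uranyl acetate and lead citrate and examined by transmission EM.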

Trypanosoma cruzi [34] = assay: Antitrypanosomal activity against Trypanosoma cruzi amastigotes infected in mouse peritoneal macrophages assessed as inhibition of infection at 30 uM after 1-4 days; format: functional, organism-based; outline: as §1
Trypanosoma cruzi [35] = assay: Antitrypanosomal activity against Trypanosoma cruzi trypomastigotes assessed as increase in vesicles size near the flagellar pocket at 17 uM after 24 hrs by Transmission electron microscopy; format: functional, organism-based; outline: as §7
Trypanosoma cruzi [36] = assay: Antitrypanosomal activity against Trypanosoma cruzi amastigotes infected in mouse embryo heart muscle cells assessed as endocytic index at 40 uM; format: functional, organism-based; outline: as §3
Trypanosoma cruzi [37] = assay: Antitrypanosomal activity against Trypanosoma cruzi amastigotes infected in mouse peritoneal macrophages assessed as endocytic index at 30 uM after 1-4 days; format: functional, organism-based; outline: as §1
Trypanosoma cruzi [38] = assay: Antitrypanosomal activity against Trypanosoma cruzi trypomastigotes assessed as parasite body rounding at 17 uM after 24 hrs by scanning electron microscopy; format: functional, organism-based
Outline: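 Trypomastigotes (5 × 10^6/ml) were treated for 24 h and adhered to poly-L-lysine coverslips. They were fixed in 2.5% glutaraldehyde in 0.1 M cacodylate (pH 7.2) for 40 min and postfixed for 30 min in 1% OsO4, 0.8% ferricyanide and 2.5 mM CaCl2. Samples were acetone-dehydrated, critical-point dried, gold-coated (20 nm) and examined by scanning EM.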

In the case of Cn1c([N+](=O)[O-])cnc1-c1nnc(N/N=C\c2ccc(O)c(O)c2)s1 [BRAZILIZONE A], the IC50 (Trypanosoma cruzi [1]) is reported as 2600 nM, the Activity (Mus musculus [2]) is reported as 62.4 U/L and the Activity (Mus musculus [3]) is reported as “Non-toxic”. For the same compound, the IC50 (Trypanosoma cruzi [4]) was 7600 nM, the Activity (Trypanosoma cruzi [5]) was “Active” and the Activity (Mus musculus [6]) was 25.8 g. For the same compound, the Activity (Trypanosoma cruzi [7]) was “inactive”, the IC50 (Trypanosoma cruzi [8]) was 2100 nM and the IC50 (Trypanosoma cruzi [9]) was 4400 nM. For the same compound, the Activity (Trypanosoma cruzi [10]) was 50%, the Activity (Trypanosoma cruzi [11]) was “Active” and the Activity (Mus musculus [12]) was “Non-toxic”. The Activity (Trypanosoma cruzi [13]) was “inactive”, the CC50 at 48 h [14] was greater than 60000 nM and the Activity (Mus musculus [15]) was “Non-toxic”. It also gave an Activity (Mus musculus [16]) of 22.7 U/L, an IC50 (Trypanosoma cruzi [17]) of 2200 nM and an IC50 (Trypanosoma cruzi [18]) of 1900 nM. The Activity (Trypanosoma cruzi [19]) was “inactive”, the Activity (Trypanosoma cruzi [20]) was “inactive” and the Activity (Mus musculus [21]) was 51.6 mg/dL. For the same compound, the IC50 (Trypanosoma cruzi [22]) was 1700 nM, the Activity (Trypanosoma cruzi [23]) was “Dose-dependent effect” and the CC50 at 48 h [24] was greater than 240000 nM. The “Ratio LC50/IC50” value [25] was greater than 27, the IC50 (Trypanosoma cruzi [26]) was 1400 nM and the IC50 (Trypanosoma cruzi [27]) was 2000 nM. For the same compound, the Activity (Trypanosoma cruzi [28]) was “Active”, the Activity (Trypanosoma cruzi [29]) was “tde” and the Activity (Trypanosoma cruzi [30]) was “Active”. The Activity (Trypanosoma cruzi [31]) was “inactive” and the fold change (FC) [32] was greater than 32.

In the case of Cn1c([N+](=O)[O-])cnc1-c1nnc(N/N=C\c2ccc(Br)cc2)s1, the Activity (Trypanosoma cruzi [33]) is reported as “Active”, the Activity (Mus musculus [2]) is reported as 118 U/L and the Activity (Trypanosoma cruzi [34]) is reported as “inactive”. The Activity (Mus musculus [6]) was 25.2 g, the Activity (Trypanosoma cruzi [7]) was “Active” and the Activity (Trypanosoma cruzi [13]) was “Active”. For the same compound, the CC50 at 48 h [14] was greater than 60000 nM, the Activity (Trypanosoma cruzi [35]) was “Active” and the Activity (Trypanosoma cruzi [36]) was “inactive”. The Activity (Mus musculus [16]) was 27.9 U/L, the Activity (Trypanosoma cruzi [37]) was “inactive” and the Activity (Trypanosoma cruzi [38]) was “Active”. The Activity (Trypanosoma cruzi [19]) was “Active”, the Activity (Trypanosoma cruzi [20]) was “inactive” and the Activity (Mus musculus [21]) was 62.7 mg/dL. The CC50 at 48 h [24] was greater than 120000 nM and the Activity (Trypanosoma cruzi [31]) was 60%.
